According to ChEMBL document CHEMBL3632558, “Synthesis, antimycobacterial and antibacterial activity of l-[(1R,2S)-2-fluorocyclopropyl]naphthyridone derivatives containing an oxime-functionalized pyrrolidine moiety” (2015):
≈ marks a conversion by molar mass, not a printed value.

Experiments:
Type in all cases: functional
[1] = test system: Mycobacterium tuberculosis; test: Antimycobacterial activity against Mycobacterium tuberculosis H37Rv ATCC 27294 by alamar blue assay
How it was run: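 Microplate Alamar Blue Assay; MIC is the lowest concentration giving ≥90% reduction in fluorescence relative to the mean of replicate bacterium-only controls. MDR strain 6133 is resistant to isoniazid and rifampicin.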

[2] = test system: Staphylococcus epidermidis; test: Antibacterial activity against methicillin-resistant Staphylococcus epidermidis 14-37 after 18 to 24 hrs
[3] = test system: Klebsiella pneumoniae; test: Antibacterial activity against Klebsiella pneumoniae 14-4 after 18 to 24 hrs
How it was run: (§1)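 MIC by standard NCCLS reference procedure (M100-S11); lowest concentration of compound inhibiting visible bacterial growth after incubation at 35 °C for 18–24 h, read as complete inhibition of growth. Ciprofloxacin, levofloxacin and moxifloxacin run alongside as reference agents.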

[4] = test system: Klebsiella pneumoniae; test: Antibacterial activity against ESBL-positive Klebsiella pneumoniae 14-19 after 18 to 24 hrs; how it was run: as §1
[5] = test system: Staphylococcus aureus; test: Antibacterial activity against methicillin-sensitive Staphylococcus aureus 14-4 after 18 to 24 hrs; how it was run: as §1
[6] = test system: Enterococcus faecalis; test: Antibacterial activity against Enterococcus faecalis 14-1 after 18 to 24 hrs; how it was run: as §1
[7] = test system: Klebsiella pneumoniae; test: Antibacterial activity against Klebsiella pneumoniae 14-3 after 18 to 24 hrs; how it was run: as §1
[8] = test system: Enterococcus faecium; test: Antibacterial activity against Enterococcus faecium 14-1 after 18 to 24 hrs; how it was run: as §1
[9] = test system: Klebsiella pneumoniae; test: Antibacterial activity against ESBL-positive Klebsiella pneumoniae 14-17 after 18 to 24 hrs; how it was run: as §1
[10] = test system: Klebsiella pneumoniae; test: Antibacterial activity against Klebsiella pneumoniae 14-2 after 18 to 24 hrs; how it was run: as §1
[11] = test system: Enterococcus faecium; test: Antibacterial activity against Enterococcus faecium 14-6 after 18 to 24 hrs; how it was run: as §1
[12] = test system: Staphylococcus epidermidis; test: Antibacterial activity against methicillin-resistant Staphylococcus epidermidis 14-22 after 18 to 24 hrs
[13] = test system: Escherichia coli; test: Antibacterial activity against Escherichia coli ATCC 25922 after 18 to 24 hrs; how it was run: as §1
[14] = test system: Staphylococcus epidermidis; test: Antibacterial activity against methicillin-resistant Staphylococcus epidermidis 14-39 after 18 to 24 hrs
[15] = test system: Klebsiella pneumoniae; test: Antibacterial activity against ESBL-positive Klebsiella pneumoniae 14-18 after 18 to 24 hrs; how it was run: as §1
[16] = test system: Staphylococcus epidermidis; test: Antibacterial activity against methicillin-resistant Staphylococcus epidermidis 14-21 after 18 to 24 hrs
[17] = test system: Staphylococcus epidermidis; test: Antibacterial activity against methicillin-sensitive Staphylococcus epidermidis 14-2 after 18 to 24 hrs; how it was run: as §1
[18] = test system: Staphylococcus aureus; test: Antibacterial activity against methicillin-sensitive Staphylococcus aureus 14-2 after 18 to 24 hrs; how it was run: as §1
[19] = test system: Staphylococcus aureus; test: Antibacterial activity against methicillin-resistant Staphylococcus aureus 14-4 after 18 to 24 hrs
[20] = test system: Enterococcus faecalis; test: Antibacterial activity against Enterococcus faecalis 14-2 after 18 to 24 hrs; how it was run: as §1
[21] = test system: Streptococcus pneumoniae; test: Antibacterial activity against Streptococcus pneumoniae ATCC 19615 after 18 to 24 hrs; how it was run: as §1
[22] = test system: Klebsiella pneumoniae; test: Antibacterial activity against Klebsiella pneumoniae 14-1 after 18 to 24 hrs; how it was run: as §1
[23] = test system: Enterococcus faecium; test: Antibacterial activity against Enterococcus faecium 14-5 after 18 to 24 hrs; how it was run: as §1
[24] = test system: Escherichia coli; test: Antibacterial activity against Escherichia coli 14-2 after 18 to 24 hrs; how it was run: as §1
[25] = test system: Staphylococcus aureus; test: Antibacterial activity against Staphylococcus aureus CMCC 26003 after 18 to 24 hrs; how it was run: as §1
[26] = test system: Staphylococcus aureus; test: Antibacterial activity against methicillin-sensitive Staphylococcus aureus 14-1 after 18 to 24 hrs; how it was run: as §1
[27] = test system: Escherichia coli; test: Antibacterial activity against Escherichia coli 14-1 after 18 to 24 hrs; how it was run: as §1
[28] = test system: Enterococcus faecium; test: Antibacterial activity against Enterococcus faecium 14-2 after 18 to 24 hrs; how it was run: as §1
[29] = test system: Staphylococcus aureus; test: Antibacterial activity against methicillin-resistant Staphylococcus aureus 14-5 after 18 to 24 hrs
[30] = test system: Escherichia coli; test: Antibacterial activity against ESBL-positive Escherichia coli 14-1 after 18 to 24 hrs; how it was run: as §1
[31] = test system: Staphylococcus aureus; test: Antibacterial activity against methicillin-sensitive Staphylococcus aureus 14-3 after 18 to 24 hrs; how it was run: as §1
[32] = test system: Escherichia coli; test: Antibacterial activity against ESBL-positive Escherichia coli 14-2 after 18 to 24 hrs; how it was run: as §1
[33] = test system: Pseudomonas aeruginosa; test: Antibacterial activity against Pseudomonas aeruginosa 14-15 after 18 to 24 hrs; how it was run: as §1
[34] = test system: Pseudomonas aeruginosa; test: Antibacterial activity against Pseudomonas aeruginosa 14-19 after 18 to 24 hrs; how it was run: as §1
[35] = test system: Pseudomonas aeruginosa; test: Antibacterial activity against Pseudomonas aeruginosa 14-9 after 18 to 24 hrs; how it was run: as §1
[36] = test system: Pseudomonas aeruginosa; test: Antibacterial activity against Pseudomonas aeruginosa 14-14 after 18 to 24 hrs; how it was run: as §1
[37] = test system: Pseudomonas aeruginosa; test: Antibacterial activity against Pseudomonas aeruginosa ATCC 27853 after 18 to 24 hrs; how it was run: as §1
[38] = test system: Pseudomonas aeruginosa; test: Antibacterial activity against Pseudomonas aeruginosa 14-16 after 18 to 24 hrs; how it was run: as §1

Row | Structure (SMILES) | MIC90 [1] | MIC [2] | MIC [3] | MIC [4] | MIC [5] | MIC [6] | MIC [7] | MIC [8] | MIC [9] | MIC [10] | MIC [11] | MIC [12] | MIC [14] | MIC [16] | MIC [17] | MIC [18] | MIC [19] | MIC [20] | MIC [22] | MIC [23] | also measured
1 | NCC1CN(c2nc3c(cc2F)c(=O)c(C(=O)O)cn3[C@@H]2C[C@@H]2F)C/C1=N\OCc1ccccc1 (some centres undefined) | 0.5 µg/mL (≈ 1.03 µM) | – | – | – | – | – | – | – | – | – | – | – | – | – | – | – | – | – | – | – | –
2 | O=C(O)c1cn(C2CC2)c2cc(N3CCNCC3)c(F)cc2c1=O [CIPROFLOXACIN] | – | 128 µg/mL (≈ 386 µM) | 32 µg/mL (≈ 96.6 µM) | 64 µg/mL (≈ 193 µM) | 0.5 µg/mL (≈ 1.51 µM) | 128 µg/mL (≈ 386 µM) | 128 µg/mL (≈ 386 µM) | 64 µg/mL (≈ 193 µM) | 4 µg/mL (≈ 12.1 µM) | 16 µg/mL (≈ 48.3 µM) | > 128 µg/mL | 128 µg/mL (≈ 386 µM) | 128 µg/mL (≈ 386 µM) | 64 µg/mL (≈ 193 µM) | > 128 µg/mL | 0.25 µg/mL (≈ 0.754 µM) | > 128 µg/mL | 1 µg/mL (≈ 3.02 µM) | 32 µg/mL (≈ 96.6 µM) | 128 µg/mL (≈ 386 µM) | MIC [13]: < 0.008 µg/mL; MIC [15]: 0.25 µg/mL (≈ 0.754 µM); MIC [21]: 2 µg/mL (≈ 6.04 µM)
3 | NNC(=O)c1ccncc1 [ISONIAZID] | 0.049 µg/mL (≈ 0.357 µM) | – | – | – | – | – | – | – | – | – | – | – | – | – | – | – | – | – | – | – | –
4 | C[C@H]1COc2c(N3CCN(C)CC3)c(F)cc3c(=O)c(C(=O)O)cn1c23.C[C@H]1COc2c(N3CCN(C)CC3)c(F)cc3c(=O)c(C(=O)O)cn1c23.O [LEVOFLOXACIN] | – | 64 µg/mL | 8 µg/mL | 64 µg/mL | 0.5 µg/mL | 128 µg/mL | 16 µg/mL | 16 µg/mL | 4 µg/mL | 8 µg/mL | 64 µg/mL | 32 µg/mL | 64 µg/mL | 64 µg/mL | 128 µg/mL | 0.25 µg/mL | 64 µg/mL | 1 µg/mL | 16 µg/mL | 64 µg/mL | MIC [24]: 4 µg/mL; MIC [25]: 0.125 µg/mL; MIC [26]: 8 µg/mL; MIC [27]: 4 µg/mL; MIC [28]: 32 µg/mL; MIC [29]: 8 µg/mL; MIC [30]: 2 µg/mL; MIC [31]: 0.125 µg/mL; MIC [32]: 8 µg/mL
5 | COc1c(N2C[C@@H]3CCCN[C@@H]3C2)c(F)cc2c(=O)c(C(=O)O)cn(C3CC3)c12 [MOXIFLOXACIN] | – | 8 µg/mL (≈ 19.9 µM) | 16 µg/mL (≈ 39.9 µM) | 64 µg/mL (≈ 159 µM) | < 0.008 µg/mL | 32 µg/mL (≈ 79.7 µM) | 32 µg/mL (≈ 79.7 µM) | 8 µg/mL (≈ 19.9 µM) | 8 µg/mL (≈ 19.9 µM) | 16 µg/mL (≈ 39.9 µM) | 8 µg/mL (≈ 19.9 µM) | 8 µg/mL (≈ 19.9 µM) | 8 µg/mL (≈ 19.9 µM) | 32 µg/mL (≈ 79.7 µM) | 32 µg/mL (≈ 79.7 µM) | 0.06 µg/mL (≈ 0.149 µM) | 16 µg/mL (≈ 39.9 µM) | 0.5 µg/mL (≈ 1.25 µM) | 8 µg/mL (≈ 19.9 µM) | 8 µg/mL (≈ 19.9 µM) | MIC [33]: 16 µg/mL (≈ 39.9 µM); MIC [34]: 1 µg/mL (≈ 2.49 µM); MIC [35]: 4 µg/mL (≈ 9.96 µM); MIC [25]: 0.06 µg/mL (≈ 0.149 µM); MIC [26]: 4 µg/mL (≈ 9.96 µM); MIC [36]: 16 µg/mL (≈ 39.9 µM); MIC [37]: 2 µg/mL (≈ 4.98 µM); MIC [29]: 8 µg/mL (≈ 19.9 µM); MIC [15]: 1 µg/mL (≈ 2.49 µM); MIC [31]: < 0.008 µg/mL; MIC [21]: 0.015 µg/mL (≈ 0.0374 µM); MIC [38]: 8 µg/mL (≈ 19.9 µM)
6 | CO[C@H]1/C=C/O[C@@]2(C)Oc3c(C)c(O)c4c(O)c(c(/C=N/N5CCN(C)CC5)c(O)c4c3C2=O)NC(=O)/C(C)=C\C=C\[C@H](C)[C@H](O)[C@@H](C)[C@@H](O)[C@@H](C)[C@H](OC(C)=O)[C@@H]1C [RIFAMPIN] | 0.05 µg/mL (≈ 0.0608 µM) | – | – | – | – | – | – | – | – | – | – | – | – | – | – | – | – | – | – | – | –
